Screening data deposited in PubChem BioAssay by several laboratories.
eIF4E 4G PPI – eIF4E/eIF4G interaction inhibition in translation initiation; 0.37% of 220,000 active; AID 782; P63073+Q04637; TR-FRET eIF4E-eIF4GI(517-606) binding, 2 h; inhibition, % at 21.7 µM;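 further: 0% = full FRET control wells and 100% = background wells lacking eIF4GI fragment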
SUMO HTRF inh – SUMOylation inhibition. 0.36% of 290,000 active. HTRF SUMOylation assay, SAE1/SAE2 + UBC9, in vitro. inhibition, % at 35 µM. AID 2006; in the data active means inhibition above about 50%, passing the limit was not always enough
Target sequence (P63279 whole entry, looked up): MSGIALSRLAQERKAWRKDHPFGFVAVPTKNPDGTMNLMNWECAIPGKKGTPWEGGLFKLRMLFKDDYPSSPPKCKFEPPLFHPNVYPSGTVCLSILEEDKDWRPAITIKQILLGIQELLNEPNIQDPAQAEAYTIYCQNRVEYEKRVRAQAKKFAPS
14-3-3 Bad PPI – disrupts binding of bovine 14-3-3 zeta to phospho-Bad peptide | P63103 | TR-FRET 14-3-3zeta/Dy647-pBad peptide displacement, 1 h | inhibition, % at 21.7 µM | 0.71% of 220,000 active;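 active means inhibition above about 70%, limit read from the data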;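 further: 0% = full 14-3-3 plus peptide FRET controls and 100% = background without 14-3-3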
NCF1 inh – inhibitors of human p47phox binding; P14598; p47phox/p22phox peptide binding, fluorescence polarization, 2 h; inhibition, % at 24.7 µM; 0.53% of 220,000 active; AID 1274;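 further: 0% = p47phox with labelled peptide and 100% = labelled peptide alone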
Target sequence (P14598 whole entry, looked up): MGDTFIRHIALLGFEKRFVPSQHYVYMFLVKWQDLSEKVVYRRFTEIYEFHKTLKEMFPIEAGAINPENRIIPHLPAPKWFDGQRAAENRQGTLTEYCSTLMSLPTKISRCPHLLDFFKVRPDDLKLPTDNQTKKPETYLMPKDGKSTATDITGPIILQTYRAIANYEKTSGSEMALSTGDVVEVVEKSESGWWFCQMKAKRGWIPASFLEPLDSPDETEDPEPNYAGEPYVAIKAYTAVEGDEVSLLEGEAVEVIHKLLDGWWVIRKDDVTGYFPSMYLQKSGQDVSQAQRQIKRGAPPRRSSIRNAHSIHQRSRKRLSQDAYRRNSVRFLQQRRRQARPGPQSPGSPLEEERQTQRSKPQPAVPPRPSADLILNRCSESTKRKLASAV
Tb MetRS inh – Trypanosoma brucei MetRS inhibition. purified T. brucei MetRS, ATP depletion, Kinase-Glo luminescence. inhibition, % at 11.9 µM. 0.4% of 360,000 active. AID 624268;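 active means inhibition above a per-plate cutoff of the control wells' mean inhibition plus 3 SD, cut at about 5.5% in these data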;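 further: 0% = DMSO wells median and 100% = median of wells with control inhibitor compound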
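Test system – parasite MetRS enzyme · Reagent – substrates ATP, L-methionine and bulk Escherichia coli tRNA · Doses – 11.9 µM compound single dose, 0.9% DMSO · Times – 15 min enzyme-compound preincubation, 2 h reaction, 10 min detection, 25 °C · Signal – Kinase-Glo luminescence, ATP depletion format · Controls – DMSO-only wells as low control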
p97 ATPase inh – inhibitors of human p97 ATPase; recombinant p97 ATPase, Kinase-Glo ATP luminescence, 3 h; inhibition, % at 8 µM; 0.42% of 220,000 active; AID 1481; in the data active means inhibition above about 15%;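 further: 0% = DMSO vehicle and 100% = wells lacking enzyme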
TbMetRS confirm – confirmation of Trypanosoma brucei MetRS inhibitors; shares compounds with Tb MetRS inh; inhibition, % at 11.9 µM; 93% of 1,400 active; T. brucei MetRS enzyme, luminescence (ATP depletion); in the data active means inhibition above about 7%
Jurkat cytotox – Jurkat T cell cytotoxicity for MetRS hits; shares compounds with Tb MetRS inh; Jurkat cells viability, ATP luminescence; inhibition, % at 8.3 µM; 12% of 1,400 active; in the data active means inhibition above about 15%;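 further: 0% = vehicle and 100% = reference inhibitor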
TbMetRS FP orth – inhibits T. brucei methionyl tRNA synthetase in orthogonal FP test | shares compounds with Tb MetRS inh | purified T. brucei MetRS, fluorescence polarization | inhibition, % at 11.9 µM | 44% of 1,400 active; in the data active means inhibition above about 17%;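 further: 0% = vehicle wells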
An asterisk follows results filed as active; . = no result given. The list is not random: actives were taken first. Their share in the collection is about 1.6%.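 How the source made its calls, unless noted: active means inhibition above about 30% (limit read from the data); inactive means the rest.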

SMILES | eIF4E 4G PPI | SUMO HTRF inh | 14-3-3 Bad PPI | NCF1 inh | Tb MetRS inh | p97 ATPase inh | TbMetRS confirm | Jurkat cytotox | TbMetRS FP orth
COc1ccc(NC(=O)[C@@H]2O[C@H](CO)[C@H](O)[C@H](O)[C@H]2O)cc1F | . | . | . | . | 0 | . | . | . | .
Cc1ccccc1NC(=O)N(CCc1nc2ccccc2[nH]1)Cc1ccccc1 | 5 | 6 | 1 | -9 | 7.0* | 0 | 14* | 14 | 4
COC(=O)[C@@]1(C(C)C)N=C(c2cc(OC)c(OC)c(OC)c2)[C@]2(O1)C(=O)Nc1ccccc12 | . | . | . | . | 0 | . | . | . | .
CCc1ccc(NC(=O)Cn2c(=O)oc3cc(S(=O)(=O)N4CCOCC4)ccc32)cc1 | 1 | -6 | 10 | -10 | 15* | 2 | 12* | 1 | 5
CC(C)(C)n1nnnc1CN1CCN2CCCC2C1 (centres undefined) | 1 | 7 | 47 | -6 | 0 | -5 | . | . | .
CCOC(=O)CSc1nc2cc(C(=O)N3CCC(C(N)=O)CC3)ccc2c(=O)n1C1CCCCC1 | 0 | 8 | -1 | 3 | -1 | -4 | . | . | .
Nc1nnc(/C=C/c2ccccc2)s1 | 2 | 6 | -6 | 2 | 0 | 0 | . | . | .
Cc1cc(NC(=O)CSCC(=O)N2CCN(c3cccc(C(F)(F)F)c3)CC2)no1 | . | . | . | . | 0 | . | . | . | .
CCNC(=O)C1(C)CCCN(Cc2cccc(Oc3ccccc3)c2)C1 (centres undefined) | . | . | . | . | 0 | . | . | . | .
OCC1(CCOc2ccccc2)CCN(Cc2nc3ccc(F)cc3[nH]2)CC1 | -3 | 11 | -12 | -4 | 7.5* | 0 | 21* | 2 | 0
CCOC(=O)C(Cc1ccccc1)C(=O)c1ccco1 (centres undefined) | . | . | . | . | 0 | . | . | . | .
COc1ccc2[nH]c3c(NCCCOC(C)C)ncnc3c2c1 | . | 19 | . | . | 6.2* | . | 17* | 9 | 10
Cc1[nH]c2ccccc2c1C(=O)C(=O)NCCc1ccc(S(N)(=O)=O)cc1 | 2 | -2 | -1 | -11 | 50* | 5 | 66* | -3 | 45*
Cc1ccc2nc(SCC(=O)Nc3ccc(C)c([N+](=O)[O-])c3)[nH]c2c1 | 3 | -19 | -7 | -25 | 1 | 4 | . | . | .
COc1cccc(CN=C2Nc3ccccc3CS2)c1 | 0 | -2 | -2 | -6 | 6.1* | 4 | 11* | 13 | 3
O=c1c(Cc2ccc(Cl)cc2Cl)c(O)ccn1CCCN1CCOCC1 | 1 | 17 | -5 | -6 | 32* | -2 | 51* | -3 | 20*
CC(=O)c1sc2nc(-c3cccs3)ccc2c1N | -1 | 6 | 2 | -14 | 0 | 1 | . | . | .
O=C(CCC(=O)Nc1ccccc1Cl)N/N=C/c1c[nH]c2ccccc12 | -3 | -2 | -11 | 5 | 8.0* | -3 | 16* | -3 | 2
CCOC(=O)[C@]12CCC=C1N(Cc1ccccc1)C(=O)[C@H](CC(=O)NCc1cccc(C(F)(F)F)c1)C2 | . | . | . | . | 0 | . | . | . | .
O=C(NNC(=S)Nc1ccc(F)cc1)C1CC1c1ccc(Cl)cc1 (centres undefined) | 6 | -84 | 2 | 6 | 48* | -2 | 66* | 6 | 41*
CCOC(=O)C(=CNc1ccc(Oc2cncc(Cl)c2)nc1)C(=O)OCC | 1 | 5 | -5 | -2 | -2 | -3 | . | . | .
O=C(NCc1cccs1)c1cccc(Nc2nc3ccc(Br)cc3[nH]2)c1 | 0 | -16 | -1 | -11 | 5.7* | 11 | 25* | 1 | 22*
O=[N+]([O-])c1c(Nc2ccccc2)ccc2nonc12 | 6 | 14 | 5 | -1 | 0 | 4 | . | . | .
COc1ccc(/C(C#N)=C/c2cccnc2)cc1 | -8 | 10 | 0 | -11 | 6.1* | 7 | 15* | -1 | 8
Cc1cc(=O)n2c(n1)NC(=NCc1ccccc1)NC2c1ccccc1 (centres undefined) | -3 | 9 | -6 | -10 | 8.5* | 8 | 18* | 1 | 11
SMILES | eIF4E 4G PPI | SUMO HTRF inh | 14-3-3 Bad PPI | NCF1 inh | Tb MetRS inh | p97 ATPase inh | TbMetRS confirm | Jurkat cytotox | TbMetRS FP orth
CN(CCO)c1cc(N2CCN(C(=O)c3ccco3)CC2)c2nonc2c1[N+](=O)[O-] | -2 | 9 | -8 | 7 | 0 | 8 | . | . | .
O=C(NCc1nc2ccccc2[nH]1)C1=C[C@@H](c2ccc(C(F)(F)F)cc2)C[C@@H](OCCCCO)O1 | . | . | . | . | 32* | . | 68* | 9 | 35*
Cc1ccc(C2CC2C(=O)NNC(=S)Nc2cccc(Cl)c2)cc1 (centres undefined) | -1 | -124 | 7 | -21 | 6.5* | -2 | 14* | 0 | 10
CCOc1cc(CN2CCCCC2)ccc1OC | -4 | 20 | 5 | -6 | 0 | 0 | . | . | .
O=C(NCCc1nc2ccccc2[nH]1)/C(=C/c1ccc2c(c1)OCO2)NC(=O)c1ccccc1Cl | 4 | -5 | -14 | -13 | 3 | 0 | . | . | .
Cc1ccccc1OCCSCc1nc2ccccc2[nH]1 | 2 | 9 | 2 | -25 | 6.2* | -3 | 17* | 6 | 6
O=C1CC(c2nc3ccccc3[nH]2)CN1c1cccc(C(F)(F)F)c1 (centres undefined) | 6 | -11 | -16 | -4 | 21* | 5 | 27* | 6 | 10
Cc1[nH]c2ccc(Cl)cc2c(=O)c1CN1CCCC1 | 0 | 11 | -10 | -284 | 45* | 3 | 48* | 10 | 28*
CC(NC(=O)NCc1cccnc1)(C(F)(F)F)C(F)(F)F | 3 | 21 | 0 | -2 | 0 | 5 | . | . | .
O=C(NC1CCCCC1)N1CCC(c2nc3ccc(Cl)cc3[nH]2)CC1 | -5 | 3 | 0 | 2 | 7.8* | -4 | 12* | 12 | 6
Clc1ccc2nc(C3CCN(Cc4nnnn4C4CCCCC4)CC3)[nH]c2c1 | -7 | -3 | -8 | 4 | 69* | -5 | 81* | 3 | 56*
O=C(CSc1nc2ccccc2[nH]1)NCc1ccc(F)cc1 | 0 | 1 | -4 | -8 | 7.7* | 0 | 13* | 3 | -1
O=C(c1ccccc1)c1ccc(-n2ccnc2)c([N+](=O)[O-])c1 | . | 9 | . | . | 4 | . | . | . | .
CC(=O)Nc1ccc(NC(=O)c2ccc(-c3ccc([N+](=O)[O-])cc3)o2)cc1 | . | 15 | . | . | 0 | . | . | . | .
Cc1ccn(C(=O)c2ccc(NC(=O)CC(C)C)cc2)n1 | -1 | 2 | -11 | -2 | -1 | 3 | . | . | .
c1ccc(CCCNc2ncnc3nc[nH]c23)cc1 | -4 | 3 | 16 | -1 | 0 | 8 | . | . | .
COc1ccc(Cl)cc1N1CC(c2nc3ccccc3[nH]2)CC1=O (centres undefined) | 4 | 3 | 9 | 1 | 5.7* | 0 | 10* | 12 | 5
